Assay results gathered from unrelated publications.
Compare with care: the assays were run in different laboratories.
Target: Mitogen-activated protein kinase kinase kinase kinase 3 (MAP4K3, Homo sapiens, UniProt Q8IVH8)
Residues used in one study (Q8IVH8 1-894): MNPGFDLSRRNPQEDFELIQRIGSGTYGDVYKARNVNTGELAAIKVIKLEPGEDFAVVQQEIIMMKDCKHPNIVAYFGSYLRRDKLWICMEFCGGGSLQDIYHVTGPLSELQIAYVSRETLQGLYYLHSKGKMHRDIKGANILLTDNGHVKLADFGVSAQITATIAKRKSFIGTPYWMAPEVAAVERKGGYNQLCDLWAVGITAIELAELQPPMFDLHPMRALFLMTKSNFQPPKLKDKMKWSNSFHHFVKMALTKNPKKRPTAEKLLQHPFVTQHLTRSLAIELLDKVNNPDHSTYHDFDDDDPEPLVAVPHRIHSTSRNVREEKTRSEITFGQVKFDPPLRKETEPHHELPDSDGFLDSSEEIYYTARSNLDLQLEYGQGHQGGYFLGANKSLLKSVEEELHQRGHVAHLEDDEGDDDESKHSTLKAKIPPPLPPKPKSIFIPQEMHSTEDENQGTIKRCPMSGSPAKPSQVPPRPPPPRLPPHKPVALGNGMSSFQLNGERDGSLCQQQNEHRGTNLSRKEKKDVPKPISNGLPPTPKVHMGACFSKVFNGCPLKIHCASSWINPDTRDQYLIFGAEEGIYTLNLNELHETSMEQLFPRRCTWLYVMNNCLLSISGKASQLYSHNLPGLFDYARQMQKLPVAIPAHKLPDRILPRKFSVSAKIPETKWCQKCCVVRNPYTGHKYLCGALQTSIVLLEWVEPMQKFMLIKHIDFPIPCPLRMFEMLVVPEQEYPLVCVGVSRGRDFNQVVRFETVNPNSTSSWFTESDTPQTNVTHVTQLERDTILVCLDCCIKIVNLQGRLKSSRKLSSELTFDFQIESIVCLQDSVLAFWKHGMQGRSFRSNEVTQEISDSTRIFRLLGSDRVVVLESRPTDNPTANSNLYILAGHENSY

SMILES	test	conditions	endpoint	result
CCCCNc1ncc2c(-c3ccc(F)cc3)nn(C[C@H]3CC[C@H](N)CC3)c2n1	target engagement in cells, inhibitor, chemoproteomics	20 mM	inhibition	44.6%
COc1cc(Cl)c(C(=O)N[C@@H](CN[C@H]2CC[C@@H](N)CC2)Cc2ccc(C#N)cc2)cc1-c1ccc(CN[C@H](C)c2ccc(C)cc2)o1	enzyme activity, inhibitor	1 µM	remaining activity	98%
FC(F)(F)Oc1cccc(-c2cnc3ccc(-c4ccncc4)nn23)c1	enzyme activity, inhibitor, radiometric	1 µM	activity vs control	54%
Cc1ccc(C(=O)NCc2ccsc2)cc1C#Cc1cn(C(C)C)c2ncnc(N)c12	enzyme activity, inhibitor	1 µM	activity vs control	54%
CN1CC(Oc2cnc(C#N)cc2-c2ccn3nc(NC(=O)C4CC4)cc3c2)C1	enzyme activity, inhibitor	1 µM	inhibition	-4%
CC(=O)c1c(NS(C)(=O)=O)c2cc(-c3ccc(Cl)cc3)c(-c3ccc(Cl)cc3Cl)nc2n(C)c1=O	cell-free assay, competition with immobilised ligand	1 µM	remaining binding	99%
O=C(Nc1cnn(-c2csc(C(=O)NC3COC3)c2)c1)Nc1c(F)cccc1Cl	enzyme activity, inhibitor	5 µM	remaining activity	100%
CNC(=O)c1ccc(Nc2ncc(C(F)(F)F)c(NCc3nccnc3N(C)S(C)(=O)=O)n2)cc1	cell-free assay, competition with immobilised ligand	0.1 µM	remaining binding	95%
COc1cc(Nc2cnc(C#N)c(O[C@H](C)CN(C)C)n2)ncc1-c1cnn(C)c1	enzyme activity, inhibitor, radiometric	1 µM	remaining activity	45%
Cc1sc(C(=O)NC2COC2)cc1-n1cc(NC(=O)Nc2c(F)cccc2Cl)cn1	enzyme activity, inhibitor	10 µM	remaining activity	118%
COc1cc(/C=C/C(=O)CC(=O)/C=C/c2ccc(O)c(OC)c2)ccc1O	enzyme activity, inhibitor	1 µM	activity vs control	87%
c1ccc(CNc2nc(N3CCOc4ccccc43)nc3c2CCCC3)cc1	target engagement in cells, inhibitor, chemoproteomics	20 mM	inhibition	3.3%
Cc1ccc(C(=O)Nc2ccc(CN3CCN(C)CC3)c(C(F)(F)F)c2)cc1C#Cc1cnc2cccnn12	enzyme activity, inhibitor	23.5 nM	remaining activity	89%
CCCCN(CCCC)C(=O)CN1C[C@H](c2cc(OC)c3c(c2)OCO3)[C@@H](C(=O)O)[C@@H]1CC(C)(C)CCC	cell-free assay, competition with immobilised ligand	1 µM	remaining binding	100%
Nc1ncnc2occ(-c3ccc(NC(=O)Nc4cc(C(F)(F)F)ccc4F)cc3)c12	cell-free assay, inhibitor	20 µM	remaining signal	0.8%
